A word on the solubility: it is the concentration that dissolves in the medium under given conditions. Higher therefore signals much dissolved substance.

Values after ≈ are worked out from the molar mass of the structure shown.

Data set [1] has as its system B16. Briefly: Ratio of ED50 of compound to that of ED50 of paclitaxel; ED50 expressed as concentration which produces 50% inhibition of proliferation of B16 melanoma cells after 40h incubation. The data set is classed as functional, Mus musculus. The gist of the method:
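B16 melanoma cells were incubated with compound for 40 h. Each value is expressed as a ratio to the paclitaxel ED50.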

For data set [2], the target named is Tubulin beta-1 chain (Homo sapiens) (UniProt Q9H4B7). Briefly: Ratio of ED50 of compound to that of ED50 of paclitaxel; ED50 expressed as concentration which causes polymerization of 50% of the tubulin in microtubule assembly assay (in vitro). It is filed as functional. The gist of the method:
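In vitro microtubule assembly assay. […] Each compound's ED50 is expressed as a ratio to the paclitaxel ED50.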

The nature of data set [3]: Aqueous solubility was determined. It is filed as physicochemical. As to conditions: aqueous medium (not further specified).
The nature of data set [4]: Ratio of solubility to that of paclitaxel solubility. It is filed as ADME.
The nature of data set [5]: Ratio of solubility to that of paclitaxel solubility; range 23-28. The data set is classed as ADME.
Data set [6] can be described thus: Aqueous solubility was determined; range 6.8-8.4. The data set is classed as physicochemical. As to conditions: aqueous medium (not further specified).
Data set [7] is described as follows: Aqueous solubility was determined; range 5-6. As to conditions: aqueous medium (not further specified). It is filed as physicochemical.
The nature of data set [8]: Ratio of solubility to that of paclitaxel solubility; range 17-20. It is filed as ADME.

Sequence of Tubulin beta-1 chain (Homo sapiens) (Q9H4B7 whole entry): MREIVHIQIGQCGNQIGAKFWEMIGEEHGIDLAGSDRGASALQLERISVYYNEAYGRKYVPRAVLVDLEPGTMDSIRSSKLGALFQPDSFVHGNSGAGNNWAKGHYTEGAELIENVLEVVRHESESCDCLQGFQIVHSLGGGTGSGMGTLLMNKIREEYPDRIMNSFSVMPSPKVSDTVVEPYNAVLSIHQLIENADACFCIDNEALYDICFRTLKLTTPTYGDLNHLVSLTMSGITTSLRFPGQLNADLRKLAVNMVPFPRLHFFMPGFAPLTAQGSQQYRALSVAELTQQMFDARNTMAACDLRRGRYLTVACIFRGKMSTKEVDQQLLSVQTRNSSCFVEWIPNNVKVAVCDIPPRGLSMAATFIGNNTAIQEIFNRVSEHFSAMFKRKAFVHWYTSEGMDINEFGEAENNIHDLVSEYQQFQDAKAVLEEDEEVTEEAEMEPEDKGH

For the compound `CC(=O)O[C@@]12COC1C[C@H](O)[C@@]1(C)C(=O)[C@H](O)C3=C(C)[C@@H](OC(=O)[C@H](O)[C@@H](NC(=O)c4sccc4C)C(C)(C)C)C[C@@](O)([C@@H](OC(=O)c4ccccc4)[C@@H]12)C3(C)C` (some centres undefined), the ED50 ratio is 1.3 in data set [1] and 1.4 in data set [2].
As for `CC(=O)O[C@@]12COC1C[C@H](O)[C@@]1(C)C(=O)[C@H](O)C3=C(C)[C@@H](OC(=O)[C@H](O)[C@@H](NC(=O)c4ccc(C)s4)C(C)(C)C)C[C@@](O)([C@@H](OC(=O)c4ccccc4)[C@@H]12)C3(C)C` (some centres undefined), in data set [3], the concentration in solution (solubility) came to 4 µg/mL (≈ 4.93 µM). Further, the ED50 ratio in data set [1] was found to be 32. The Ratio in data set [4] came out at 13.
For `CC(=O)O[C@@]12COC1C[C@H](O)[C@@]1(C)C(=O)[C@H](O)C3=C(C)[C@@H](OC(=O)[C@H](O)[C@@H](NC(=O)Cc4cccs4)C(C)(C)C)C[C@@](O)([C@@H](OC(=O)c4ccccc4)[C@@H]12)C3(C)C` (some centres undefined), in that order: 6.7 µg/mL (≈ 8.25 µM), 3.3 and 23.
For `CC(=O)O[C@@]12COC1C[C@H](O)[C@@]1(C)C(=O)[C@H](O)C3=C(C)[C@@H](OC(=O)[C@H](O)[C@@H](NC(=O)c4cccn4C)C(C)(C)C)C[C@@](O)([C@@H](OC(=O)c4ccccc4)[C@@H]12)C3(C)C` (some centres undefined), in that order: 0.5 µg/mL (≈ 0.629 µM), 1.2 and 1.8.
On to `CC(=O)O[C@@]12COC1C[C@H](O)[C@@]1(C)C(=O)[C@H](O)C3=C(C)[C@@H](OC(=O)[C@H](O)[C@@H](NC(=O)c4cccs4)C(C)(C)C)C[C@@](O)([C@@H](OC(=O)c4ccccc4)[C@@H]12)C3(C)C` (some centres undefined), for which the ED50 ratio came out at 0.53 in data set [1] and 0.42 in data set [2]. Besides, the Ratio in data set [5] amounted to 28. This compound registered a solubility in data set [6] of 8.4 µg/mL (≈ 10.5 µM).
In turn, `CC(=O)O[C@@]12COC1C[C@H](O)[C@@]1(C)C(=O)[C@H](O)C3=C(C)[C@@H](OC(=O)[C@H](O)[C@@H](NC(=O)OC(C)(C)C)C(C)(C)C)C[C@@](O)([C@@H](OC(=O)c4ccccc4)[C@@H]12)C3(C)C` (some centres undefined) had a solubility in data set [3] of 33 µg/mL (≈ 41.9 µM). The ED50 ratio in data set [1] is recorded as 0.4. In data set [4], the Ratio is listed as 110.
Regarding `CCC(CC)C(=O)N[C@H]([C@@H](O)C(=O)O[C@H]1C[C@@]2(O)[C@@H](OC(=O)c3ccccc3)[C@H]3[C@](C)(C(=O)[C@H](O)C(=C1C)C2(C)C)[C@@H](O)CC1OC[C@]13OC(C)=O)C(C)(C)C` (some centres undefined), the ED50 ratio in data set [1] is 26; in data set [2], 1.7.
Turning to `CC(=O)O[C@@]12COC1C[C@H](O)[C@@]1(C)C(=O)[C@H](O)C3=C(C)[C@@H](OC(=O)[C@H](O)[C@@H](NC(=O)c4ccco4)C(C)(C)C)C[C@@](O)([C@@H](OC(=O)c4ccccc4)[C@@H]12)C3(C)C` (some centres undefined), the solubility in data set [3] is 22 µg/mL (≈ 28.1 µM). Also, in data set [1], the ED50 ratio was 2.1. Besides, the Ratio in data set [4] is given as 73.
Taken in the same sequence, the figures for `CC(=O)O[C@@]12COC1C[C@H](O)[C@@]1(C)C(=O)[C@H](O)C3=C(C)[C@@H](OC(=O)[C@H](O)[C@@H](NC(=O)C4CCCCC4)C(C)(C)C)C[C@@](O)([C@@H](OC(=O)c4ccccc4)[C@@H]12)C3(C)C` (some centres undefined) were 45 µg/mL (≈ 56.4 µM), 3.8 and 150.
Taken in the same sequence, the figures for `CCOC(=O)N[C@H]([C@@H](O)C(=O)O[C@H]1C[C@@]2(O)[C@@H](OC(=O)c3ccccc3)[C@H]3[C@](C)(C(=O)[C@H](O)C(=C1C)C2(C)C)[C@@H](O)CC1OC[C@]13OC(C)=O)C(C)(C)C` (some centres undefined) were 9.7 µg/mL (≈ 12.8 µM), 3.4 and 32.
With `CCCOC(=O)N[C@H]([C@@H](O)C(=O)O[C@H]1C[C@@]2(O)[C@@H](OC(=O)c3ccccc3)[C@H]3[C@](C)(C(=O)[C@H](O)C(=C1C)C2(C)C)[C@@H](O)CC1OC[C@]13OC(C)=O)C(C)(C)C` (some centres undefined), the values for the ED50 ratio in data set [1] and in data set [2] were 1.5 and 1.7, respectively.
For `CCCCCCOC(=O)N[C@H]([C@@H](O)C(=O)O[C@H]1C[C@@]2(O)[C@@H](OC(=O)c3ccccc3)[C@H]3[C@](C)(C(=O)[C@H](O)C(=C1C)C2(C)C)[C@@H](O)CC1OC[C@]13OC(C)=O)C(C)(C)C` (some centres undefined), in that order: 12 and 2.3.
Consider `CC(=O)O[C@@]12COC1C[C@H](O)[C@@]1(C)C(=O)[C@H](O)C3=C(C)[C@@H](OC(=O)[C@H](O)[C@@H](NC(=O)OC(C)C)C(C)(C)C)C[C@@](O)([C@@H](OC(=O)c4ccccc4)[C@@H]12)C3(C)C` (some centres undefined), for which the concentration in solution in data set [3] (solubility) came to 0.5 µg/mL (≈ 0.646 µM). For the same compound, the ED50 ratio in data set [1] turned out to be 1.2. For the same compound, the Ratio in data set [4] was 1.7.
For the compound `CC(=O)O[C@@]12COC1C[C@H](O)[C@@]1(C)C(=O)[C@H](O)C3=C(C)[C@@H](OC(=O)[C@H](O)[C@@H](NC(=O)c4ccoc4)C(C)(C)C)C[C@@](O)([C@@H](OC(=O)c4ccccc4)[C@@H]12)C3(C)C` (some centres undefined), the ED50 ratio in data set [1] amounted to 2.3; in data set [2] it was 1.6.
In the case of `CC(=O)O[C@@]12COC1C[C@H](O)[C@@]1(C)C(=O)[C@H](O)C3=C(C)[C@@H](OC(=O)[C@H](O)[C@@H](NC(=O)/C=C/c4cccs4)C(C)(C)C)C[C@@](O)([C@@H](OC(=O)c4ccccc4)[C@@H]12)C3(C)C` (some centres undefined), the concentration in solution in data set [3] (solubility) was 1 µg/mL (≈ 1.21 µM).
In data set [7], `CC(=O)O[C@@]12CO[C@@H]1C[C@H](O)[C@@]1(C)C(=O)[C@H](O)C3=C(C)[C@@H](OC(=O)[C@H](O)[C@@H](NC(=O)OC(C)(C)C)c4ccccc4)C[C@@](O)([C@@H](OC(=O)c4ccccc4)[C@H]21)C3(C)C.O.O.O` [DOCETAXEL] gave a solubility of 6 µg/mL. Moreover, the ED50 ratio in data set [1] stood at 0.41; in data set [2], 0.45. The Ratio in data set [8] worked out at 20.
In the case of `CC(=O)O[C@@]12COC1C[C@H](O)[C@@]1(C)C(=O)[C@H](O)C3=C(C)[C@@H](OC(=O)[C@H](O)[C@@H](NC(=O)c4ccsc4)C(C)(C)C)C[C@@](O)([C@@H](OC(=O)c4ccccc4)[C@@H]12)C3(C)C` (some centres undefined), in data set [3], the concentration in solution (solubility) was 4.7 µg/mL (≈ 5.89 µM). In addition, the ED50 ratio in data set [1] is listed as 1.2. Moreover, in data set [4], the Ratio came out at 16.
For `CC(=O)O[C@@]12COC1C[C@H](O)[C@@]1(C)C(=O)[C@H](O)C3=C(C)[C@@H](OC(=O)[C@H](O)[C@@H](NC(=O)C4CCC4)C(C)(C)C)C[C@@](O)([C@@H](OC(=O)c4ccccc4)[C@@H]12)C3(C)C` (some centres undefined), in that order: 24 µg/mL (≈ 31.2 µM), 3 and 80.
On to `CC(=O)O[C@@]12COC1C[C@H](O)[C@@]1(C)C(=O)[C@H](O)C3=C(C)[C@@H](OC(=O)[C@H](O)[C@@H](NC(=O)C4CCCC4)C(C)(C)C)C[C@@](O)([C@@H](OC(=O)c4ccccc4)[C@@H]12)C3(C)C` (some centres undefined), for which the figures for the ED50 ratio in data set [1] and in data set [2] were 1.4 and 1.5, respectively.
For `CC(=O)O[C@H]1C(=O)[C@@]2(C)[C@H]([C@H](OC(=O)c3ccccc3)[C@]3(O)C[C@H](OC(=O)[C@H](O)[C@@H](NC(=O)c4ccccc4)c4ccccc4)C(C)=C1C3(C)C)[C@]1(OC(C)=O)CO[C@@H]1C[C@@H]2O` [PACLITAXEL], in data set [1], the ED50 ratio came to 1. Besides, in data set [4], the Ratio is 1.
`CC(=O)O[C@@]12COC1C[C@H](O)[C@@]1(C)C(=O)[C@H](O)C3=C(C)[C@@H](OC(=O)[C@H](O)[C@@H](NC(=O)C4CC4)C(C)(C)C)C[C@@](O)([C@@H](OC(=O)c4ccccc4)[C@@H]12)C3(C)C` (some centres undefined) showed a solubility in data set [3] of 45 µg/mL (≈ 59.5 µM). The ED50 ratio in data set [1] was 2.1. Further, the Ratio in data set [4] came to 150.
For `CC(=O)O[C@@]12COC1C[C@H](O)[C@@]1(C)C(=O)[C@H](O)C3=C(C)[C@@H](OC(=O)[C@H](O)[C@@H](NC(=O)c4ccccc4)C(C)(C)C)C[C@@](O)([C@@H](OC(=O)c4ccccc4)[C@@H]12)C3(C)C` (some centres undefined) [BUTITAXEL], in that order: 2.8 µg/mL (≈ 3.54 µM), 7.5 and 9.3.
